ChEMBL document CHEMBL1221214, “Cytosporone B is an agonist for nuclear orphan receptor Nur77” (Nat Chem Biol, 2008)
Active and inactive are the calls of the source. The calls are words filed in the database; no cut-off is given here.

Experiments:
[1] = molecular target: T1, Nuclear receptor subfamily 4immunitygroup A member 1 (Homo sapiens, UniProt P22736); test: Binding affinity to Nur77 receptor expressed in human BGC823 cells; format: cell-based, BGC-823
[2] = molecular target: T1, Nuclear receptor subfamily 4immunitygroup A member 1; test: Agonist activity at nuclear orphan receptor Nur77 in human BGC823 cells bearing beta-galactosidase expression vector assessed as transcriptional activation of estrogen receptor reporter gene after 12 hrs by luciferase assay; format: functional, cell-based; settings: BGC-823
[3] = molecular target: T1, Nuclear receptor subfamily 4immunitygroup A member 1; test: Binding affinity to GST-tagged nuclear orphan receptor Nur77 at 25 degC by fluorescence quenching analysis
In short: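 GST-Nur77 intrinsic fluorescence (emission maximum 336 nm) monitored while increasing Csn-B amounts were added; inner-filter contribution estimated with GST alone and subtracted to give corrected quenching curves.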

[4] = molecular target: T1, Nuclear receptor subfamily 4immunitygroup A member 1; test: Binding affinity to nuclear orphan receptor Nur77-DNA binding domain at 5 uM by fluorescence quenching analysis
[5] = molecular target: T1, Nuclear receptor subfamily 4immunitygroup A member 1; test: Agonist activity at nuclear orphan receptor Nur77 expressed in human BGC823 cells co-transfected with fused GAL4-Nur77 assessed as transactivation after 12 hrs by luciferase reporter gene assay; format: functional, cell-based, BGC-823
[6] = molecular target: T1, Nuclear receptor subfamily 4immunitygroup A member 1; test: Agonist activity at nuclear orphan receptor Nur77 expressed in human BGC823 cells co-transfected with fused GAL4-LBD assessed as transactivation after 12 hrs by luciferase reporter gene assay; format: functional, cell-based, BGC-823
[7] = molecular target: Nuclear receptor subfamily 4 group A member 2 (Homo sapiens) (UniProt P43354); test: Agonist activity at nuclear orphan receptor Nurr1 expressed in human BGC823 cells co-transfected with fused GAL4-Nurr1(LBD) assessed as transactivation after 12 hrs by transactivation assay; format: functional, cell-based; settings: BGC-823
Chain of Nuclear receptor subfamily 4 group A member 2 (Homo sapiens) (P43354 whole entry, the tested form may be a part): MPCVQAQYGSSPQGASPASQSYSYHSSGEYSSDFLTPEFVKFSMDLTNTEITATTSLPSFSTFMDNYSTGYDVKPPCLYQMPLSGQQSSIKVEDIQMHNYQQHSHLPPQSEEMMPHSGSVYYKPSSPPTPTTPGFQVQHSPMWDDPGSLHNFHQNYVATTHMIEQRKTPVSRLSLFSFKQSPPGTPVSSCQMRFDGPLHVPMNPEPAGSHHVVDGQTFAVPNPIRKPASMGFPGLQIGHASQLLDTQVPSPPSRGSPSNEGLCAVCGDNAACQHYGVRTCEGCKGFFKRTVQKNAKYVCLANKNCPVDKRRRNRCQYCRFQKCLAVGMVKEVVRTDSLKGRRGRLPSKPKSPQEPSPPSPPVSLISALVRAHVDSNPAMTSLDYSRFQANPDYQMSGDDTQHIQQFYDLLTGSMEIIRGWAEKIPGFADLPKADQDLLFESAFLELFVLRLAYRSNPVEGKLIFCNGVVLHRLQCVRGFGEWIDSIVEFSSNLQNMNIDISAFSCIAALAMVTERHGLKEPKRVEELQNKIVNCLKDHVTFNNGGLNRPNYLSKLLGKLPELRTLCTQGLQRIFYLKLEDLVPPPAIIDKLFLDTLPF

Mus musculus [8] = test: Increase in blood glucose level in wild-type mouse C57BL/6 at 50 mg/kg, ip within 30 mins; format: functional; settings: route intraperitoneal
In short: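 C57BL/6 mice (wild-type or Nr4a1-/-, six weeks old) fasted 16 h with water, then given 50 mg kg-1 intraperitoneally. DMSO (50 μl) or injection without vehicle served as controls. Tail-vein blood glucose was read by glucometer at 15, 30, 60, 90, 120, 180 and 300 min. Means ± s.e.m.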

[9] = molecular target: Nuclear receptor subfamily 4 group A member 1 (Mus musculus) (UniProt P12813); test: Agonist activity at Nur77 in wild-type mouse C57BL/6 assessed as pyruvate kinase mRNA at 50 mg/kg, ip within 30 mins by real-time PCR analysis; format: functional, organism-based; set-up: dose 50 mg/kg
Chain of Nuclear receptor subfamily 4 group A member 1 (Mus musculus) (P12813 whole entry, the tested form may be a part): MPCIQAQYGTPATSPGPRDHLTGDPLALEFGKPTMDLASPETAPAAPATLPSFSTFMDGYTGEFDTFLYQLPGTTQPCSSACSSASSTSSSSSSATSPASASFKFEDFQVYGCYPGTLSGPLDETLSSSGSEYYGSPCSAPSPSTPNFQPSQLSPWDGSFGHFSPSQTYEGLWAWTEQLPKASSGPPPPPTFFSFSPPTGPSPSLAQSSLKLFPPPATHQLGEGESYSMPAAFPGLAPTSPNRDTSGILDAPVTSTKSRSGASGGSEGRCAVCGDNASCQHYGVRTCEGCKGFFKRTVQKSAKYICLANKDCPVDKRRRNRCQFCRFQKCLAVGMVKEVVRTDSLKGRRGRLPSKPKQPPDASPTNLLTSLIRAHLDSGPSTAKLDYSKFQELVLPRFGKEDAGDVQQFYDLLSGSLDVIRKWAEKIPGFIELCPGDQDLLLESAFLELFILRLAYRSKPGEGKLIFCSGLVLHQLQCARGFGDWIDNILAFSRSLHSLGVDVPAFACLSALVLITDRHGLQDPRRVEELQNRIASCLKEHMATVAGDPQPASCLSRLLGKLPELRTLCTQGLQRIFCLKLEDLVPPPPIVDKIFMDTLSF

[10] = molecular target: Nuclear receptor subfamily 4 group A member 1 (Mus musculus) (UniProt P12813); test: Agonist activity at Nur77 in wild-type mouse C57BL/6 assessed as hexokinase mRNA at 50 mg/kg, ip after 300 mins by real-time PCR analysis; format: functional, organism-based; set-up: dose 50 mg/kg
[11] = molecular target: Nuclear receptor subfamily 4 group A member 1 (Mus musculus) (UniProt P12813); test: Agonist activity at Nur77 in wild-type mouse C57BL/6 assessed as phosphofructokinase mRNA at 50 mg/kg, ip after 300 mins by real-time PCR analysis; format: functional, organism-based; set-up: dose 50 mg/kg
[12] = molecular target: Nuclear receptor subfamily 4 group A member 1 (Mus musculus) (UniProt P12813); test: Agonist activity at Nur77 in wild-type mouse C57BL/6 assessed as pyruvate kinase mRNA at 50 mg/kg, ip after 300 mins by real-time PCR analysis; format: functional, organism-based; set-up: dose 50 mg/kg
Mus musculus [13] = organism: Mus musculus; test: Reduction in blood glucose level in insulin treated mouse C57BL/6 within 30 mins; format: functional
In short: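 C57BL/6 mice fasted 5 h with water, then injected intraperitoneally with insulin (0.5 U kg-1), alone or with compound at 50 mg kg-1. Tail-vein blood glucose was read by glucometer at 15–300 min after treatment. Means ± s.e.m.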

BGC-823 [14] = test: Induction of Nur77 mediated apoptosis in human BGC823 cells assessed as nuclear DNA condensation by flow cytometry assay; format: functional, cell-based
BGC-823 [15] = test: Induction of mitochondrial translocation of Nur77 from nucleus in human BGC823 cells transfected with GFP-Nur77 at 5 ug/ml after 12 hrs using immunostained with anti-Hsp60 by confocal microscopy; format: functional, cell-based
In short: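 BGC-823 cells transfected with GFP-Nur77, treated at 5 μg ml-1 for 12 h, immunostained with anti-Hsp60 and Texas Red secondary antibody, and imaged by confocal microscopy for mitochondrial localization.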

L02 = test: Antiproliferative activity against human HL7702 cells assessed as number of viable cells after 72 hrs by MTT assay; format: functional, cell-based
Mus musculus [16] = organism: Mus musculus; test: Antiproliferative activity against mouse ME-Hep4 cells assessed as number of viable cells after 72 hrs by MTT assay; format: functional, cell-based
[17] = molecular target: T1, Nuclear receptor subfamily 4immunitygroup A member 1; test: Binding affinity to NuR77-LBD receptor expressed in human BGC823 cells; format: cell-based, BGC-823
[18] = molecular target: T1, Nuclear receptor subfamily 4immunitygroup A member 1; test: Agonist activity at nuclear orphan receptor Nur77 expressed in human BGC823 cells co-transfected with pLuc-3500 containing Nr4a1 promoter assessed as transcriptional activity; format: functional, cell-based; settings: BGC-823
[19] = molecular target: T1, Nuclear receptor subfamily 4immunitygroup A member 1; test: Induction of Nur77-SRC1 interaction in human 293T cells by GST-pull-down assay; format: cell-based
In short: (§1)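 293T cells transfected with Flag-SRC-1, -2 or -3 and treated at 10⁻⁶ M for 3 h. Lysates were incubated with GST-Nur77 or GST alone, and bound SRC was detected by pull-down against input levels.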

[20] = molecular target: T1, Nuclear receptor subfamily 4immunitygroup A member 1; test: Induction of Nur77-SRC2 interaction in HEK293T cells by GST-pull-down assay; format: cell-based; settings: HEK-293T; in short: as §1
BGC-823 [21] = test: Induction of SRC2 recruitment to NurRE in human BGC823 cells after 12 hrs by luciferase/beta-galactosidase reporter assay; format: functional, cell-based
In short: (§2)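 BGC-823 cells cotransfected with or without SRC-1, SRC-2 or SRC-3, plus NurRE-luciferase reporter and β-galactosidase, then treated for 12 h at a range of concentrations. Fold induction is each luciferase activity relative to non-SRC transfection at the same concentration.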

BGC-823 [22] = test: Induction of SRC3 recruitment to NurRE in human BGC823 cells after 12 hrs by luciferase/beta-galactosidase reporter assay; format: functional, cell-based; in short: as §2
[23] = molecular target: T1, Nuclear receptor subfamily 4immunitygroup A member 1; test: Induction of SRC2-enhanced Nur77 transactivational activity in human BGC823 cells after 12 hrs by luciferase/beta-galactosidase reporter assay; format: cell-based; settings: BGC-823; in short: as §2
[24] = molecular target: T1, Nuclear receptor subfamily 4immunitygroup A member 1; test: Induction of SRC1-enhanced Nur77 transactivational activity in human BGC823 cells after 12 hrs by luciferase/beta-galactosidase reporter assay; format: cell-based; settings: BGC-823; in short: as §2
[25] = molecular target: T1, Nuclear receptor subfamily 4immunitygroup A member 1; test: Agonist activity at Nur77 expressed in human gastric cancer BGC823 assessed as transactivation in presence of siRNA against Nur77; format: functional; settings: Stomach
[26] = molecular target: Nuclear receptor subfamily 4 group A member 1 (Mus musculus) (UniProt P12813); test: Agonist activity at Nur77 in Nr4a1 deficient mouse transfected withGAL4-Y453A assessed as transcriptional activation of luciferase reporter gene; format: functional
In short: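 Nr4a1-/- mice (n = 5/group) given tail-vein GAL4-Nur77 or GAL4-Y453A with GAL4-luciferase reporter and β-galactosidase in in vivo transfection reagent; 5 h later DMSO or Csn-B 50 mg kg-1 ip; liver luciferase measured at 24 h.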

BGC-823 [27] = test: Induction of Nur77 mediated apoptosis in human BGC823 cells at 5 ug/ml after 48 hrs by flow cytometry assay
[28] = molecular target: Nuclear receptor subfamily 4 group A member 1 (Mus musculus) (UniProt P12813); test: Agonist activity at Nur77 in Nr4a1-/- mouse transfected withGAL4-Y453A assessed as transcriptional activation of luciferase reporter gene
BGC-823 [29] = test: Antitumor activity against human BGC823 cells expressing Nur77-WT xenografted in athymic nude mouse BALB/c assessed as increase in apoptotic cells by TUNEL assay

T1 sequence (P22736 whole entry): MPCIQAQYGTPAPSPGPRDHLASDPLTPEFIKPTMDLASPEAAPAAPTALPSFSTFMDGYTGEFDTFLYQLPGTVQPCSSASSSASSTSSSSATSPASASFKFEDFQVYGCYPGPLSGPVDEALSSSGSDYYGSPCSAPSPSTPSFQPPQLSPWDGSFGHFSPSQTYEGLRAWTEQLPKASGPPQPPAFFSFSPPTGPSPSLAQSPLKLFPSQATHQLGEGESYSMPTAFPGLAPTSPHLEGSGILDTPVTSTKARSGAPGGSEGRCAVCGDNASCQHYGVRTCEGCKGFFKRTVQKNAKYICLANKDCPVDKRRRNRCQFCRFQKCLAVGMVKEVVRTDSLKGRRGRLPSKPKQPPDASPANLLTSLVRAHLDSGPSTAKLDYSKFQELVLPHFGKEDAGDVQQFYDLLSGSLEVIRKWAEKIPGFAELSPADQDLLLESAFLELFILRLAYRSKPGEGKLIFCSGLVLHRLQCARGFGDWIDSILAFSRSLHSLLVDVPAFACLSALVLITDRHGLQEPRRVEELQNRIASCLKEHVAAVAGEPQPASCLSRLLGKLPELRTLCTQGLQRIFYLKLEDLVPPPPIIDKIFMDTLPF

## CCCCCCCC(=O)c1c(O)cc(O)cc1CC(=O)OCC [CYTOSPORONE B]
[1]
  Kd: 740 nM
[2]
  Activity: inactive
[3]
  Activity: Active
[4]
  Activity: inactive
[5]
  EC50: 0.278 nM
[6]
  EC50: 0.115 nM
[7]
  Activity: inactive
Mus musculus [8]
  Activity: 11.4 mM
[9]
  Activity: inactive
[10]
  Activity: inactive
[11]
  Activity: inactive
[12]
  Activity: inactive
Mus musculus [13]
  fold change (FC): 3
BGC-823 [14]
  Activity: Active
BGC-823 [15]
  Activity: Active
L02
  inhibition: Active
Mus musculus [16]
  inhibition: Active
[17]
  Kd: 1510 nM
[18]
  Activity: Active
[19]
  Activity: Active
[20]
  Activity: Active
BGC-823 [21]
  Activity: Active
BGC-823 [22]
  Activity: inactive
[23]
  Activity: Dose-dependent effect
[24]
  Activity: Dose-dependent effect
[25]
  Activity: inactive
[26]
  Activity: inactive
BGC-823 [27]
  Activity: 63.5%
[28]
  Activity: Active
BGC-823 [29]
  Activity: Active
